Measurements: ChEMBL document CHEMBL3352170, “Sulfonamides as multifunctional agents for Alzheimer's disease” (Bioorg Med Chem Lett, 2015)
Active and inactive are the calls of the source. No cut-off for these calls is given here.

Legend:
[1] = Antioxidant activity assessed as DPPH radical scavenging activity at 10 uM after 30 mins; type: physicochemical; settings: 0.5 h
[2] = target: Amyloid-beta precursor protein (Homo sapiens) (UniProt P05067); test: Stimulation of Amyloid beta (1 to 42) (unknown origin) oligomer assembly at Abeta:compound ratio of 0.0002 after 30 mins by single-site ELISA assay
Method in brief: (§1)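 Oligomer formation was read in a single-site streptavidin-based assay using biotinyl-Aβ(1–42) at 0.01 µM. Aβ/inhibitor ratio was 0.0002, with 30 min incubation.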

[3] = target: Amyloid-beta precursor protein (Homo sapiens) (UniProt P05067); test: Inhibition of Amyloid beta (1 to 40) (unknown origin) fibril formation at Abeta:compound ratio of 1:10 after 4 days by Thioflavin-T fluorescence assay
Method in brief: (§2)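 Aβ fibrillogenesis was measured by quantitative Thioflavin-T fluorescence with Aβ at 100 µM and Aβ:inhibitor at 1:10, or 1:1 for one compound. Signal was normalized to the fluorescence of the inhibitor-free control.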

[4] = target: Amyloid-beta precursor protein (Homo sapiens) (UniProt P05067); test: Stimulation of Amyloid beta (1 to 40) (unknown origin) fibril formation at Abeta:compound ratio of 1:10 after 4 days by Thioflavin-T fluorescence assay; method in brief: as §2
[5] = target: Amyloid-beta precursor protein (Homo sapiens) (UniProt P05067); test: Inhibition of Amyloid beta (1 to 42) (unknown origin) oligomer assembly at Abeta:compound ratio of 0.0002 after 30 mins by single-site ELISA assay; method in brief: as §1
[6] = target: T1, Cholinesterase (Homo sapiens, UniProt P06276); test: Inhibition of BuChE (unknown origin) assessed as reduction in S-butyrylthiocholine chloride hydrolysis at 10 uM after 15 mins by Ellman method
Method in brief: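 Single-concentration screen of the commercial and synthetic sulfonamides. Read-out is percent inhibition of BuChE activity. Galanthamine serves as the reference standard.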

[7] = target: Amyloid-beta precursor protein (Homo sapiens) (UniProt P05067); test: Inhibition of Amyloid beta (1 to 40) (unknown origin) fibril formation at Abeta:compound ratio of 1:1 after 4 days by Thioflavin-T fluorescence assay; settings: concentration not given here; method in brief: as §2
[8] = target: T1, Cholinesterase; test: Inhibition of BuChE (unknown origin) assessed as reduction in S-butyrylthiocholine chloride hydrolysis after 15 mins by Ellman method
[9] = target: Amyloid-beta precursor protein (Homo sapiens) (UniProt P05067); test: Inhibition of Amyloid beta (1 to 40) (unknown origin) fibril formation at Abeta:compound ratio of 1:10 after 4 days by atomic force microscopy
Method in brief: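 Aβ(1–40) was incubated for 4 days with or without inhibitor, at 100 µM Aβ and Aβ:inhibitor 1:10. Fibril morphology was imaged by atomic force microscopy against a solvent-treated control.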

[10] = target: Acetylcholinesterase (Homo sapiens, UniProt P22303); test: Inhibition of AChE (unknown origin) assessed as reduction in acetylthiocholine iodide hydrolysis after 15 mins by Ellman method
Chain of Acetylcholinesterase (P22303 whole entry): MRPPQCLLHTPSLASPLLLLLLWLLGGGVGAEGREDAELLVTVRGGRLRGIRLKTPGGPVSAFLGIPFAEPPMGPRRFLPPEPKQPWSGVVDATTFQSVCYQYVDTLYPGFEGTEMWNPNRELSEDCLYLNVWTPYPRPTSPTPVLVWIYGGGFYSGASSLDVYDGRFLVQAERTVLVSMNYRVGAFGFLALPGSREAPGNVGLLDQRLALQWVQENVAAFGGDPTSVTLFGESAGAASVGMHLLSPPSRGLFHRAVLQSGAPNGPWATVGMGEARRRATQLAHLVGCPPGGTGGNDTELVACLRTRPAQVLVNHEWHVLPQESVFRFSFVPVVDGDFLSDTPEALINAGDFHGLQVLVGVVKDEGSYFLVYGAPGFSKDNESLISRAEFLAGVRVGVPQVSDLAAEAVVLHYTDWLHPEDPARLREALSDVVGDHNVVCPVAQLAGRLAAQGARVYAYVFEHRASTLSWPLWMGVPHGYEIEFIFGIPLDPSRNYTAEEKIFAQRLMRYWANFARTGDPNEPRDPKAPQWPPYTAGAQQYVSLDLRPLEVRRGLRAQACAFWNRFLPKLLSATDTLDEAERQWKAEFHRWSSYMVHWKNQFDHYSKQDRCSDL

Chain of Amyloid-beta precursor protein (Homo sapiens) (P05067 whole entry): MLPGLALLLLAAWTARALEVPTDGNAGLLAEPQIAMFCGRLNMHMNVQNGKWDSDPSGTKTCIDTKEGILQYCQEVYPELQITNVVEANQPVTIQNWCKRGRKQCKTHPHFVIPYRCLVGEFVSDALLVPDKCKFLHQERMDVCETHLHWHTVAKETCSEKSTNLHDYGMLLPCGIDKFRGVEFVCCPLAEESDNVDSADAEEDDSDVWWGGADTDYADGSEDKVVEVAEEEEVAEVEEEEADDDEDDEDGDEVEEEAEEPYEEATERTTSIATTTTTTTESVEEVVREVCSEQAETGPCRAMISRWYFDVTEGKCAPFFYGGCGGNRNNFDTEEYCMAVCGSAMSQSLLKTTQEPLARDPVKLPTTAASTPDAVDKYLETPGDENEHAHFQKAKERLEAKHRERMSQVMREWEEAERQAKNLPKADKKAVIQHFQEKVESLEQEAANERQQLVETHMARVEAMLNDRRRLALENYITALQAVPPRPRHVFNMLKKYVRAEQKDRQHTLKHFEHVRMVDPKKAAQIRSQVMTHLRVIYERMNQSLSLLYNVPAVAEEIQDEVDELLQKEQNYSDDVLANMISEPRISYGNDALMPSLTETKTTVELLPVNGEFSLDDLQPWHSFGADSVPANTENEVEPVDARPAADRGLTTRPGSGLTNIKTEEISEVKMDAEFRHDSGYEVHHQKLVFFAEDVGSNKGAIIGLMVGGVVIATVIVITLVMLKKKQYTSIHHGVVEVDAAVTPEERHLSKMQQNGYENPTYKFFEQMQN
T1 sequence (P06276 whole entry): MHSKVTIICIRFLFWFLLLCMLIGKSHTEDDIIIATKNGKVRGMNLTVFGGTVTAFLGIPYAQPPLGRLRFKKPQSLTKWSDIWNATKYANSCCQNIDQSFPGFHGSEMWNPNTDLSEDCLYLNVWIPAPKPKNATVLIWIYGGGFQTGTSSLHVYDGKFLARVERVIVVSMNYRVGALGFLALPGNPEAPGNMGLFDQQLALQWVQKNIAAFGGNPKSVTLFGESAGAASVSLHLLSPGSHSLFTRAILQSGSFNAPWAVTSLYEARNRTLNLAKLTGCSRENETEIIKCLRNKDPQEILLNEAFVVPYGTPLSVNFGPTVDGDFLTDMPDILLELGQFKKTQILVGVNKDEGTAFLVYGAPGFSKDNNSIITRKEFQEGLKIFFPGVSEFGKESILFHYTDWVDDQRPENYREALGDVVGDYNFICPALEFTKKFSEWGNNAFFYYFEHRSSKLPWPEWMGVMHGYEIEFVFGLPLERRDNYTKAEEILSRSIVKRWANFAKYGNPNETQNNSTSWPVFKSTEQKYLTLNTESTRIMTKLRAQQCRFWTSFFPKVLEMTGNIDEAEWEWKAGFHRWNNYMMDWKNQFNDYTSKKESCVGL

SMILES | Activity [2] | inhibition [3] | Activity [4] | inhibition [5] | inhibition [6] | further results
Cl.O=S(=O)(CCCN(CCO)CCO)NCCNc1cccc2ccccc12 | Active | Active |  |  |  | Activity [1]: Active
O=C1c2ccccc2S(=O)(=O)N1CCCN1CCN(Cc2ccccc2)CC1 |  |  | Active | inactive |  | 
CC(NCCCS(=O)(=O)NCCNc1cccc2ccccc12)c1ccccc1 (centres undefined) | Active | Active |  |  | > 40% | 
O=S(=O)(CCCN1CCC(O)CC1)NCCNc1cccc2ccccc12 | Active |  |  |  |  | inhibition ([3]; concentration not given here): 64%
O=S(=O)(CCCN1CCN(c2ccccn2)CC1)NCCNc1cccc2ccccc12 | Active | Active |  |  | > 40% | 
O=C1c2ccccc2S(=O)(=O)N1CCCN1CCC(O)CC1 |  |  | Active | < 54% |  | 
O=S(=O)(CCCCl)NCCNc1cccc2ccccc12 | Active | Active |  |  |  | 
O=S(=O)(CCCNCCNc1cccc2ccccc12)NCCNc1cccc2ccccc12 | Active |  |  |  | 99% | inhibition [7]: 45%; IC50 [8]: 930 nM
O=S(=O)(CCCNCCc1c[nH]c2ccccc12)NCCNc1cccc2ccccc12 | Active | Active |  |  | > 80% | 
CCN(CC)CCCN1C(=O)c2ccccc2S1(=O)=O |  |  | Active | < 54% |  | 
CCN(CC)CCN1C(=O)c2ccccc2S1(=O)=O |  |  | Active | < 54% |  | 
NS(=O)(=O)c1ccccc1Br |  |  | Active | < 54% |  | 
O=C(NCCCCNC(=O)c1ccc2ccccc2c1)c1ccc2ccccc2c1 |  | Active |  | 99% |  | 
O=C1NS(=O)(=O)c2ccccc21 [SACCHARIN] |  |  | Active | < 54% | 73% | IC50 [8]: 3600 nM
O=S(=O)(CCCN1CCN(c2ccccc2)CC1)NCCNc1cccc2ccccc12 | Active | Active |  |  | > 40% | 
O=S(=O)(CCCN1CCC(c2ccccc2)CC1)NCCNc1cccc2ccccc12 | Active |  |  |  | 58% | inhibition ([3]; concentration not given here): 87%; IC50 [8]: 5080 nM; inhibition [9]: Active
O=C1c2ccccc2S(=O)(=O)N1CCCN(CCO)CCO |  |  | Active | < 54% |  | 
O=C1c2ccccc2S(=O)(=O)N1CCO |  |  | Active | < 54% |  | 
O=S(=O)(CCCN1CCN(c2ncccn2)CC1)NCCNc1cccc2ccccc12 | Active | Active |  |  |  | 
O=S(=O)(CCCN1CCOCC1)NCCNc1cccc2ccccc12 | Active | Active |  |  |  | 
CC(C(O)c1ccccc1)N(C)CCCS(=O)(=O)NCCNc1cccc2ccccc12.Cl (centres undefined) | Active | Active |  |  | > 40% | Activity [1]: Active
O=C(CCC(=O)NCCNc1cccc2ccccc12)NCCNc1cccc2ccccc12 |  | Active |  | 50% |  | 
O=S(=O)(CCCN1CCN(Cc2ccccc2)CC1)NCCNc1cccc2ccccc12 | Active |  |  |  | 90% | Activity [1]: Active; IC50 [10]: 160 nM; inhibition ([3]; concentration not given here): 43%; IC50 [8]: 2000 nM
O=S(=O)(CCCN1CCC(Cc2ccccc2)CC1)NCCNc1cccc2ccccc12 | Active |  |  |  | > 40% | inhibition ([3]; concentration not given here): 60%
NS(=O)(=O)c1ccc([N+](=O)[O-])cc1 |  |  | Active | < 54% |  | 
Cc1ccccc1S(N)(=O)=O |  |  | Active | < 54% |  | 
Oc1ccc(/C=C/c2cc(O)cc(O)c2)cc1 [RESVERATROL] |  |  |  |  |  | Activity [1]: Active
COc1ccc(S(N)(=O)=O)cc1 |  |  | Active | < 54% |  | 
